From ChEMBL document CHEMBL1221339, “Modulation of the inhibitor properties of dipeptidyl (acyloxy)methyl ketones toward the CaaX proteases” (Bioorg Med Chem, 2010)
The source made the active and inactive calls. The calls are words filed in the database; no cut-off is given here.

Tests used:
[1] = biological target: T1, CAAX prenyl protease 2 (Saccharomyces cerevisiae S288c) (UniProt Q03530); assay: Inhibition of Saccharomyces cerevisiae SM3614 Ras converting enzyme 1 at 100 uM after 60 mins by fluorescence based proteolysis assay
T1 sequence (whole entry): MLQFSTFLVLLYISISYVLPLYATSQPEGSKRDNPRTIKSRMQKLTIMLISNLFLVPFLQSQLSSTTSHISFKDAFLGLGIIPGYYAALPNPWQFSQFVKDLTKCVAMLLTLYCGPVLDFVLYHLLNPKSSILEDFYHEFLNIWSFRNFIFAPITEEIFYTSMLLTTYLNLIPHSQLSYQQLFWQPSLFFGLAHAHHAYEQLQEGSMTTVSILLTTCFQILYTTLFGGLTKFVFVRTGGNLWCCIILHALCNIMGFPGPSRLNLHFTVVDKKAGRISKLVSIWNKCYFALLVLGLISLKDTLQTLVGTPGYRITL
Method in brief: (§1)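 Membranes enriched for yeast Rce1p (plasmid pWS479 in SM3614, ste24Δ rce1Δ), 0.25 mg/mL final in 100 mM HEPES pH 7.5, 5 mM MgCl2. Pretreated 15 min at 30 °C with 100 µM compound, then 20 µM quenched ABz-KSKTKC(farnesyl)QLIM added. Fluorescence 320/420 nm read every 30–60 s for 60 min at 30 °C. Initial velocities give % activity vs DMSO. At least 4 replicates.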

Saccharomyces cerevisiae = assay: Inhibition of Saccharomyces cerevisiae SM3614 Ras converting enzyme 1 Ste24 mutant at 100 uM after 60 mins by fluorescence based proteolysis assay
Method in brief: as §1, with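 “Ste24p” for “Rce1p”, “pSM1282” for “pWS479”, “ABz-KSKTKC(farnesyl)VIQL” for “quenched ABz-KSKTKC(farnesyl)QLIM”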

| SMILES | Activity [1] | Activity (Saccharomyces cerevisiae) |
| --- | --- | --- |
| CC(=O)N[C@@H](Cc1ccc(O)cc1)C(=O)N[C@@H](Cc1ccccc1)C(=O)N[C@@H](CCCNC(=N)N)C(=O)COC(=O)c1c(C)cccc1C | inactive | inactive |
| Cc1ccc(C(=O)OCC(=O)[C@H](C)NC(=O)[C@H](Cc2ccccc2)NC(=O)OCc2ccccc2)cc1 | Active | Active |
| CC(C)(C)OC(=O)NCCCC[C@H](NC(=O)[C@H](Cc1ccccc1)NC(=O)OCc1ccccc1)C(=O)CBr | inactive | inactive |
| N=C(N)NCCC[C@H](NC(=O)[C@H](Cc1ccccc1)NC(=O)OCc1ccccc1)C(=O)COC(=O)c1ccc([N+](=O)[O-])cc1 | Active | Active |
| CC(C)(C)OC(=O)NCCCC[C@H](NC(=O)[C@H](Cc1ccccc1)NC(=O)OCc1ccccc1)C(=O)O | inactive | inactive |
| N=C(N)NCCC[C@H](NC(=O)[C@H](Cc1ccccc1)NC(=O)OCc1ccccc1)C(=O)COC(=O)c1ccccc1 | Active | Active |
| Cc1cc(C)c(C(=O)OCC(=O)[C@H](CCCNC(=N)N)NC(=O)[C@H](Cc2ccccc2)NC(=O)OCc2ccccc2)c(C)c1 | Active | Active |
| Cc1cc(C)c(C(=O)OCC(=O)[C@H](C)NC(=O)[C@H](Cc2ccccc2)NC(=O)OCc2ccccc2)c(C)c1 | Active | Active |
| NCCCC[C@H](NC(=O)[C@H](Cc1ccccc1)NC(=O)OCc1ccccc1)C(=O)O | inactive | inactive |
| COc1ccc(C(=O)OCC(=O)[C@H](CCCNC(=N)N)NC(=O)[C@H](Cc2ccccc2)NC(=O)OCc2ccccc2)cc1 | Active | Active |
| Cc1cccc(C)c1C(=O)OCC(=O)[C@H](CCCNC(=N)N)NC(=O)[C@H](Cc1ccccc1)NC(=O)OCc1ccccc1 | Active | Active |
| C[C@H](NC(=O)[C@H](Cc1ccccc1)NC(=O)OCc1ccccc1)C(=O)COC(=O)c1ccccc1 | Active | Active |
| C[C@H](NC(=O)[C@H](Cc1ccccc1)NC(=O)OCc1ccccc1)C(=O)COC(=O)c1ccc([N+](=O)[O-])cc1 | Active | Active |
| Cc1ccc(C(=O)OCC(=O)[C@H](CCCNC(=N)N)NC(=O)[C@H](Cc2ccccc2)NC(=O)OCc2ccccc2)cc1 | Active | Active |
| Cc1cccc(C)c1C(=O)OCC(=O)[C@H](C)NC(=O)[C@H](Cc1ccccc1)NC(=O)OCc1ccccc1 | Active | Active |
| COc1ccc(C(=O)OCC(=O)[C@H](C)NC(=O)[C@H](Cc2ccccc2)NC(=O)OCc2ccccc2)cc1 | Active | Active |
| N=C(N)NCCC[C@H](NC(=O)[C@H](Cc1ccccc1)NC(=O)OCc1ccccc1)C(=O)COC(=O)c1c(C(F)(F)F)cccc1C(F)(F)F | Active | Active |
| C[C@H](NC(=O)[C@H](Cc1ccccc1)NC(=O)OCc1ccccc1)C(=O)COC(=O)c1c(C(F)(F)F)cccc1C(F)(F)F | Active | Active |
| CC(=O)NC(Cc1ccc(O)cc1)C(=O)N[C@@H](Cc1ccccc1)C(=O)NCC(=O)COC(=O)c1c(C)cccc1C (single isomer, unassigned) | inactive | inactive |
